Only some compounds are listed: those with a hit (about 3.4% of all), similar ones and a draw of the others.
rRNA inh HTS: inhibitors of bacterial rRNA selective over humanized ribosomes; E. coli WT GFP vs humanized-ribosome RFP mutants, fluorescence, 24 h; stronger effect = lower value; DMSO median 0, no signal -100; 350,000 compounds, 1.6% hits; GFP signal change (wild-type ribosome), % (no concentration beside the values);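 active = significant combined selectivity score with lowered wild-type GFP, culture density cut under 30%, mutant RFP and density less affected; inactive = any of these conditions unmet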
ERAP1 inh: ERAP1 (human) enzyme inhibition. AID 652197. 340,000 compounds, 0.15% hits. recombinant ERAP1, Leu-AMC fluorescence, 60 min. Q9NZ08. inhibition, % at 10.7 µM;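 active = mean replicate inhibition of at least 30%, or all replicates individually reaching that 30% level; inactive = mean below 30% and not every replicate reaching it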;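 also: 0% = neutral control wells and 100% = L-leucinethiol positive control wells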
S100A4 MyoIIA: S100A4-myosin IIA interaction inhibition; S100A4/TAMRA-MyoIIA peptide fluorescence polarization; inhibition, % at 10.7 µM; AID 652163; 360,000 compounds, 0.14% hits;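 active = mean inhibition of at least 70% across replicates, with every replicate also reaching that level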
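Test system – S100A4 monomer (human) · Compound – single-point compound testing · Schedule – 5 min incubation before reading · Probe or stimulus – TAMRA-labelled myosin IIA heavy-chain peptide probe, 5 nM · Benchmarks – neutral control DMSO, positive control TFP · Medium – Calcium-containing HEPES buffer, pH 7.2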
E-sel inducer: induces E-selectin expression in human endothelial cells; P16581; HUVEC E-selectin immunofluorescence imaging; normalized: neutral wells 0, TNF-alpha wells 100; 260,000 compounds, 0.37% hits; activation, % at 7.58 µM;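 active = mean E-selectin-positive cell signal at least 10% of the positive control, reached in at least 60% of replicates, without over 20% cell loss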
Target sequence (P16581 whole entry, looked up): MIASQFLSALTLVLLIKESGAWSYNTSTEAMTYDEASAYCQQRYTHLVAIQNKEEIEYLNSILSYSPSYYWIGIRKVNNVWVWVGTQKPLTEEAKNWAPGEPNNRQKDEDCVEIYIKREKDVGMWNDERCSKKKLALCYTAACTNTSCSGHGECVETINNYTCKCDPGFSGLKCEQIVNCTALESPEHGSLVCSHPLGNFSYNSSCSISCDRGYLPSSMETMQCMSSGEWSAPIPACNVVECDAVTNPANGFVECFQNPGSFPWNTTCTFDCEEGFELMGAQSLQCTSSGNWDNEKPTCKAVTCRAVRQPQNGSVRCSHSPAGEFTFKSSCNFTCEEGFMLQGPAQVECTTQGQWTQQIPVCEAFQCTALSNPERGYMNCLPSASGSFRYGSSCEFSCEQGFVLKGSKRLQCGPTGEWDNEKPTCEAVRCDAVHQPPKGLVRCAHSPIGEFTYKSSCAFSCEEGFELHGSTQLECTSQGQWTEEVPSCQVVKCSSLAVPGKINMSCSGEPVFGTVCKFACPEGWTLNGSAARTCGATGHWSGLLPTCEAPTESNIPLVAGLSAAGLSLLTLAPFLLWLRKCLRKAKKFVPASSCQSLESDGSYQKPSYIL
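material = human umbilical vein endothelial cells (HUVEC), E-selectin induction | quantity = 3,000 cells/well | medium = EGM-2 growth medium on 0.1% gelatin-coated wells | technique = immunofluorescence imaging | read-out basis = % PE-positive cells | control set = TNF-alpha positive control, DMSO neutral control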
MLL AF4-AF9 inh: inhibitors of human MLL-AF4/AF9 interaction; inhibition, % at 10 µM; P42568; 350,000 compounds, 0.47% hits; AID 651704; AlphaScreen, biotin-AF4 peptide binding to FLAG-AF9;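 active = every replicate reaching a set inhibition limit, whatever the replicate mean, cut at about 25% in these data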;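 also: 0% = plate neutral control median and 100% = total signal loss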
SIRT5 inh: inhibitors of human sirtuin-5 desuccinylase; Purified SirT5, succinyl-peptide AMC, trypsin-coupled fluorescence; inhibition, % at 15 µM; AID 652115; 330,000 compounds, 1.1% hits; in the data active = inhibition above about 15%
Active calls of the source: *; ? = inconclusive; . = no result shown; ! = a repeat was not active.

SMILES	rRNA inh HTS	ERAP1 inh	S100A4 MyoIIA	E-sel inducer	MLL AF4-AF9 inh	SIRT5 inh
CCCNC(=O)N1CC2(CN(CC3CCCCC3)C2)c2c(n(C)c3cc(OC)ccc23)[C@@H]1CO	-4.0	-0.8	-4.3	-0.2	32.6*	6.7
COc1cc(C(=O)NCC(=O)N/N=C/c2cccnc2)cc(OC)c1OC	3.8	-0.1	-6.1	0.0	45.1*	0.8
CCOc1ccc2cc(C#N)c(SCC(=O)N3CCC(C)CC3)nc2c1	.	.	.	1.7	.	.
COc1ccccc1N1CCN(CC(=O)Nc2ccc3c(c2)OCCO3)CC1	5.0	3.3	-3.5	.	?	31.3*
Cc1noc(C)c1NC(=O)Nc1cccc2c1O[C@H](CN(C)S(=O)(=O)c1ccccc1)[C@H](C)CN([C@@H](C)CO)C2=O	3.0	.	.	0.0	.	.
C[C@@H]1CN([C@@H](C)CO)C(=O)c2cc(NC(=O)CCCCCC(=O)Nc3ccccc3N)ccc2O[C@H]1CN(C)C(=O)Nc1ccc2c(c1)OCO2	-4.4	-1.6	119.1*	104.7*	0.3	0.1
C[C@H](CO)N1C[C@H](C)[C@@H](CN(C)C(=O)c2ccncc2)OCCCC[C@H](C)Oc2ccc(NS(=O)(=O)c3ccc(F)cc3)cc2C1=O	0.3	-2.0	-11.9	-0.1	-4.3	4.1
C[C@H]1CN([C@@H](C)CO)S(=O)(=O)c2ccc(C#CC3CCCC3)cc2O[C@H]1CN(C)C(=O)Nc1cc(F)ccc1F	3.8	3.8	2.2	-0.3	3.5	0.4
Cc1ccc(S(=O)(=O)Nc2ccc3c(c2)C(=O)N([C@@H](C)CO)C[C@H](C)[C@@H](CN(C)S(=O)(=O)c2ccccc2)OCCCC[C@@H](C)O3)cc1	11.5	0.5	-10.4	0.1	-0.6	19.3*
O=[N+]([O-])c1cccc(C2Nc3cccc4cccc(c34)N2)c1	.	0.7	-5.4	1.0	-39.5	2.9
O=C(CN1C(=O)NC2(CCCC2)C1=O)Nc1ccc(S(=O)(=O)N2CCOCC2)cc1	25.8	2.2	-3.3	.	-2.9	18.5*
CC(=O)N1N=C(c2cccc(NS(C)(=O)=O)c2)CC1c1cccs1 (centres undefined)	-3.1	-4.7	21.3	.	-0.7	23.1*
O=C1C=C(Nc2ccc(Cl)cc2Cl)CC(c2ccco2)C1 (centres undefined)	-22.1*	-1.2	-4.8	2.0	1.0	3.9
CCOc1ccc(N(CC(=O)Nc2ccc(Cl)cc2)S(C)(=O)=O)cc1	-6.1	2.1	-0.6	0.3	0.6	.
CCOC(=O)/C(=N\Nc1ccccc1[N+](=O)[O-])c1csc(N)n1	-26.7*	-5.0	12.2	.	13.1	.
CCS(=O)(=O)Nc1ccc2c(c1)C(=O)N(C)C[C@@H](OC)[C@@H](C)CN(C(C)=O)[C@H](C)CO2	1.0	1.2	98.1*	0.2	1.7	-0.7
Cc1noc(C)c1S(=O)(=O)Nc1ccc2c(c1)C(=O)N([C@H](C)CO)C[C@@H](C)[C@@H](CN(C)Cc1ccc3c(c1)OCO3)O2	4.4	0.4	-1.0	44.0*	3.6	3.4
C[C@H]1CN([C@@H](C)CO)C(=O)c2cc(Br)cnc2O[C@@H]1CN(C)C(=O)Nc1ccc(C(F)(F)F)cc1	-12.2*!	1.2	4.3	-0.1	-0.4	-6.7
CO[C@H]1CN(C)C(=O)c2cc(NC(=O)Nc3ccccc3Cl)ccc2OC[C@@H](C)NC[C@H]1C	0.5	0.7	-16.2	-0.1	0.2	3.2
Cc1ccc(S(=O)(=O)Nc2ccc3c(c2)C(=O)N([C@H](C)CO)C[C@@H](C)[C@H](CN(C)S(=O)(=O)c2ccccc2)OCCCC[C@H](C)O3)cc1	-1.6	0.1	-3.2	0.1	-1.7	10.0
COc1ccc(C#Cc2ccc3c(c2)[C@H]2[C@H](CCN2C(=O)c2ccccn2)[C@@H](CO)N3)cc1	-3.5	1.2	-6.2	-0.1	26.1*	5.8
COc1ccc(S(=O)(=O)Nc2cccc3c2O[C@H](CN(C)CC2CC2)[C@@H](C)CN([C@@H](C)CO)C3=O)cc1	-1.8	-0.1	-21.6	0.3	-8.3	-2.2
CCc1cc(-c2n[nH]c(C)c2-c2nc3ccccc3n2C)c(O)cc1O	-9.8	5.5	2.0	.	1.8	-2.2

Source: PubChem BioAssay (Broad Institute)
